According to PubChem BioAssay AID743238 (Broad Institute, 2013):
In all, about 360,000 compounds went through this assay and about 200 (0.056%) were called active.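 The calls were made as follows: active = mean normalized replicate activation at least 10% and every replicate at or above 10%; inconclusive = only one of the two criteria met; inactive = mean below 10% and not all replicates reach 10%.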 The full list was thinned out, with actives kept by preference.

Experiment: Xi reactivation inducers in mouse fibroblasts – imaging, XiGFP fibroblasts, GFP high-content imaging, set 2, primary screen (AID 743238);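 also: 0% = median of on-plate neutral control wells and 100% = ellipticine 6 µM median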
Conditions: % GFP-positive cells imaging, 3 d, at 7.58 µM, active compounds read high, cells co-treated with 5-aza-dC sensitizer, scaled so ellipticine positive control = 100%
Summary of the method: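 Assay system: SV40-immortalized XiGFP fibroblast cells, line 68-5-11; buffer or medium: DMEM plus 5-aza-dC sensitizer; compound: one concentration, pinned; timing: compounds 3 days, fix/stain 15 min at room temperature; benchmarks: positive control ellipticine, 6 µM final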

Structure (SMILES) | activation
COCCN(C[C@H]1[C@@H](c2ccccc2)[C@H](CO)N1C(=O)C1CCC1)C(C)=O | 0.023% (inactive)
N#C[C@@H]1[C@H](c2ccccc2-c2ccccc2F)[C@@H](CO)N1C(=O)C1CCOCC1 | 0.163% (inactive)
C[C@H]1CN([C@@H](C)CO)C(=O)c2cc(Br)cnc2O[C@H]1CN(C)Cc1cccc(F)c1 | 0.497% (inactive)
CCCN1[C@H](CO)[C@H](c2ccc(C#CC3CCCCC3)cc2)[C@@H]1CNC(=O)C1CC1 | 0.049% (inactive)
COc1ccccc1-c1ccc([C@H]2[C@@H](CO)N(CC3CC3)C23CN(S(C)(=O)=O)C3)cc1 | 0.04% (inactive)
COC(=O)C[C@H]1CC[C@@H](NC(=O)c2ccccc2)[C@@H](CO)O1 | -0.033% (inactive)
C[C@H]1CN([C@@H](C)CO)C(=O)c2ccccc2-c2ccccc2CO[C@H]1CN(C)Cc1ccc(-c2ccccc2)cc1 | 0.132% (inactive)
CC[C@@H]1CC=CC[C@H](C)Oc2ccccc2C(=O)N(C)[C@H](Cc2ccccc2)C(=O)N1 (mixture of isomers) | 0.007% (inactive)
CNc1cncc(-c2cccc(C(=O)N3CCOCC3)c2)n1 | 0.023% (inactive)
CO[C@@H]1CN(C)C(=O)c2cc(NC(=O)c3cccc(F)c3)ccc2OC[C@H](C)N(C)C[C@@H]1C | -0.118% (inactive)
C[C@@H]1CCCCO[C@H](CN(C)Cc2ccncc2)[C@@H](C)CN([C@H](C)CO)C(=O)c2cc(NS(C)(=O)=O)ccc2O1 | -0.0215% (inactive)
C[C@H](O)C#Cc1cnc2c(c1)C(=O)N([C@@H](C)CO)C[C@H](C)[C@@H](CN(C)C(=O)c1ccccc1)O2 | -0.975% (inactive)
C[C@H](O)C#Cc1ccc2c(c1)O[C@H](CN(C)Cc1ccccn1)[C@@H](C)CN([C@@H](C)CO)S2(=O)=O | -0.095% (inactive)
COc1ccc2c3c(n(C)c2c1)[C@@H](CO)N(C(C)=O)CC31CCN(Cc2ccc(Cl)cc2)CC1 | 0.225% (inactive)
C[C@@H](NC(=O)C[C@H]1C[C@@H]2c3cc(NC(=O)Nc4ccccc4F)ccc3O[C@@H]2[C@H](CO)O1)c1ccccc1 | 0.315% (inactive)
CC(=O)N(C)C[C@H]1Oc2ncc(C#Cc3ccc(F)cc3)cc2C(=O)N([C@H](C)CO)C[C@@H]1C | -1.15% (inactive)
COc1cccc(S(=O)(=O)N[C@H]2C=C[C@H](CC(=O)NC3Cc4ccccc4C3)O[C@H]2CO)c1 | 0.645% (inactive)
CSc1nnc(SCc2nc3sc(C(=O)O)c(C)c3c(=O)[nH]2)s1 | 0.212% (inactive)
C[C@H]1CN([C@@H](C)CO)C(=O)c2cc(-c3ccccc3)cnc2O[C@H]1CN(C)C(=O)C1CCOCC1 | -0.251% (inactive)
COc1ccccc1C(=O)N/C(=C/c1ccc2c(c1)OCO2)C(=O)Nc1cccc(C(=O)O)c1 | 0.184% (inactive)

Structure (SMILES) | activation
CCOC(=O)c1sc2nc(CSc3ccccc3)[nH]c(=O)c2c1C | 21.4% (active)
O=C(Nc1ccc(F)cc1)N1CC(=O)N2[C@H](CO)[C@H](c3ccc(C#Cc4ccccc4)cc3)[C@H]2C1 | 0.018% (inactive)
C#Cc1cc(N2CCN(C(=O)c3ccoc3)CC2)n2nc(-c3cccc(Cl)c3)cc2n1 | 34% (active)
CCCC(=O)Nc1ccc2c(c1)OC[C@H](C)N(CCc1ccccc1)C[C@H](C)[C@@H](OC)CN(C)C2=O | -0.359% (inactive)
C[C@@H]1CCCCO[C@H](CN(C)C(=O)CCCN(C)C)[C@H](C)CN([C@@H](C)CO)C(=O)c2cc(NS(=O)(=O)c3ccc(Cl)cc3)ccc2O1 | 0.114% (inactive)
COc1ccc(NC(=O)N(C)C[C@H]2Oc3c(NC(=O)Nc4cccc5ccccc45)cccc3C(=O)N([C@@H](C)CO)C[C@H]2C)cc1 | -0.612% (inactive)
CCCC#Cc1cnc2c(c1)C(=O)N([C@H](C)CO)C[C@H](C)[C@@H](CN(C)C(=O)c1cccnc1)O2 | -0.912% (inactive)
CCCNC(=O)NC[C@H]1[C@H](c2ccc(C3=CCCCC3)cc2)[C@H](CO)N1C(C)=O | -0.0205% (inactive)
Cc1ccc(S(=O)(=O)Nc2ccc3c(c2)C(=O)N([C@@H](C)CO)C[C@H](C)[C@@H](CN(C)CC2CC2)O3)cc1 | -0.069% (inactive)
COCC(=O)Nc1ccc2c(c1)C(=O)N(C)[C@@H]1CC[C@H](CC(=O)NCC3CC3)O[C@H]1CO2 | 0.286% (inactive)
COc1ccc(NC(=O)Nc2ccc3c(c2)CC(=O)N([C@@H](C)CO)C[C@@H](C)[C@H](CN(C)C(=O)NC2CCCCC2)O3)cc1 | -0.248% (inactive)
C/C=C/c1ccc([C@H]2[C@@H](CO)N3CCCCN(C(=O)c4ccc(F)cc4)C[C@@H]23)cc1 | 0.11% (inactive)
C/C=C/c1ccccc1[C@H]1[C@@H](C#N)N(c2nc(CC)cs2)[C@@H]1CO | -0.0085% (inactive)
C[C@@H]1CCCCO[C@@H](CN(C)Cc2ccncc2)[C@@H](C)CN([C@H](C)CO)C(=O)c2cc(NS(=O)(=O)c3cccs3)ccc2O1 | 0.415% (inactive)
COc1cc(CN2CC3(CN(S(=O)(=O)c4cccs4)C3)c3c(n(C)c4cc(OC)ccc34)[C@H]2CO)cc(OC)c1 | 0.325% (inactive)
C[C@H]1CCCCO[C@@H](CN(C)C(=O)Nc2ccccc2)[C@@H](C)CN([C@@H](C)CO)C(=O)c2cc(NC(=O)CCC(F)(F)F)ccc2O1 | 0.045% (inactive)
C[C@@H]1CCCCO[C@@H](CN(C)S(=O)(=O)c2cn(C)cn2)[C@@H](C)CN([C@@H](C)CO)C(=O)c2cc(NC(=O)NC3CCCCC3)ccc2O1 | 0.153% (inactive)
Cc1noc(C)c1NC(=O)Nc1ccc2c(c1)C(=O)N([C@H](C)CO)C[C@H](C)[C@H](CN(C)S(=O)(=O)c1cccs1)O2 | 0.0715% (inactive)
C[C@H](CO)N1C[C@H](C)[C@H](CN(C)Cc2ccc(C(=O)Nc3ccccc3N)cc2)Oc2ccc(NC(=O)Nc3ccccc3)cc2CC1=O | 0.0505% (inactive)
